The source of these data is ChEMBL document CHEMBL3804753, “Substituted quinolines as noncovalent proteasome inhibitors” (Bioorg Med Chem, 2016).

Tested on in one test: not listed separately
As to the kind of experiment: Inhibition of human 20s proteasome in human TNFalpa stimulated NF-kappaB-luc expressing HeLa cells assessed as suppression of NF-kappaB mediated gene expression preincubated for 30 min followed by TNFalpha stimulation measured after 8 hrs by steady-Glo luciferase assay. The format is cell-based. A digest of the protocol: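 HeLa NF-κB-luc cells were seeded in DMEM with 5% FBS and hygromycin B. After 24 h the medium was swapped for serum-free DMEM with antibiotics. Cells were pretreated 30 min at 37 °C, 5% CO2 with compound (final 50, 25, 12.5, 6.25, 3.13, 1.56 μM), vehicle 1% DMSO, or 50 μM MG-132 as positive control. TNF-α (25 ng/mL final) was then added for 8 h. Firefly luciferase was read by Steady-Glo, normalized to TNF-α stimulation. Average of 2 independent experiments.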
`Cc1cc(C)c2cc(C3=CCCCC3)c(C)nc2c1`: the IC50 is 12.1 µM.

The next test concerns the target T1, Proteasome Macropain subunit MB1 (Homo sapiens, UniProt P28074).
T1 sequence (P28074 whole entry): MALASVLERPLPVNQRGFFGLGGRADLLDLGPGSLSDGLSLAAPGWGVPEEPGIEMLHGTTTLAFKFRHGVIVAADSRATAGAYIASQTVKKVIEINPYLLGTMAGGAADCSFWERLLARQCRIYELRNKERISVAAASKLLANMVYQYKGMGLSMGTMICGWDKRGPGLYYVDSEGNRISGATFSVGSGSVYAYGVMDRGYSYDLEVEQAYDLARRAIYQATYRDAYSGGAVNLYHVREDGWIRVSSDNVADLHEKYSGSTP
As to the kind of experiment: Inhibition of human 20S proteasome chymotryptic-like activity using Suc-LLVY-AMC as substrate measured for 30 mins by fluorescence assay. In outline: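 Purified human 20S proteasome (1 nM) in 50 mM Tris-HCl pH 7.5 with 0.03% SDS and 50 μM fluorogenic substrate (Suc-LLVY-AMC for CT-L, Z-ARR-AMC for T-L, Z-LLE-AMC for casp-L), 37 °C. Maximum fluorescence increase per minute gave specific activity; IC50 taken from the linear portion of the curves.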
In the case of `Cc1nc2ccc(Br)cc2cc1-c1ccccc1`, the IC50 is > 25 µM. Regarding `Cc1cnc2ccccc2c1`, the half-inhibitory concentration (IC50) is > 25 µM. On the same count and under the same terms, the result for `Cc1nc2ccc(N3CCCCC3)cc2cc1C1=CCCCC1` reads 5.4 µM; that for `Cc1ccc2ccccc2n1` [QUINALDINE], > 25 µM; that for `Cc1nc2cc(Br)cc(Br)c2cc1C1=CCCCC1`, > 25 µM. With `c1ccc(-c2cnc3ccccc3c2)cc1`, the IC50 was > 25 µM. The same measure, in the same setting: for `CN(C)c1ccc2ncc(C(C)(C)C)cc2c1` the value was > 25 µM. Still for that read-out and setting: the result for `CCCCc1ccc2cc(N(C)C)ccc2n1` reads > 25 µM. Same read-out and setting: the result for `C=C(C)c1cc2c(C)cc(C)cc2nc1CC` reads > 25 µM; that for `Cc1nc2ccc(C(C)C)cc2cc1-c1ccccc1`, > 25 µM; that for `Cc1nc2ccc(F)cc2cc1C1=CCCCC1`, > 25 µM. For the compound `CN(C)c1ccc2nc(-c3ccccc3)c(-c3ccccc3)cc2c1`, the 50% inhibitory concentration (IC50) is > 25 µM.

Regarding `Cc1nc2ccccc2cc1C1=CCCCC1`, the IC50 was > 25 µM. The same measure, in the same setting: the result for `Cc1cc(C)c2cc(-c3ccccc3)c(-c3ccccc3)nc2c1` reads > 25 µM. Turning to `Cc1nc2cc(Cl)cc(Cl)c2cc1C1=CCCCC1`, the IC50 was > 25 µM.

`Cc1nc2ccc(N3CCOCC3)cc2cc1C1=CCCCC1` gave an IC50 of 9.1 µM. As for `COc1ccc2nc(C)c(C3=CCCCC3)cc2c1`, the IC50 is > 25 µM. On the same count and under the same terms, for `Cc1nc2ccc(Cl)cc2cc1C1=CCCCC1` the value was > 25 µM.

The target of a further test is T1, Proteasome Macropain subunit MB1. In words: Inhibition of human 20S proteasome chymotryptic-like activity using Suc-LLVY-AMC as substrate assessed as fluorescence quinching control by fluorescence assay.
As for `CN(C)c1ccc2nc(-c3ccccc3)c(-c3ccccc3)cc2c1`, the IC50 was found to be 2.3 µM.
